Results as given in ChEMBL document CHEMBL1142210, “Plasmid-mediated KPC-2 in a Klebsiella pneumoniae isolate from China” (2007).
Values after ≈ are worked out from the molar mass of the structure shown.

What was measured:
Type in all cases: functional
[1] = test system: Klebsiella pneumoniae; experiment: Antimicrobial activity against carbapenem-resistant Klebsiella pneumoniae ZR01 from patient sputum by agar dilution method
How it was run: (§1)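 Agar dilution MIC testing run per CLSI (formerly NCCLS) guidelines. Where an agent was combined with clavulanic acid, the clavulanic acid was held at a fixed 4 μg/ml.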

[2] = test system: Escherichia coli; experiment: Antimicrobial activity against Escherichia coli DH5-alpha pYW1 transformants expressing KPC2 gene by agar dilution method; settings: DH5alpha; how it was run: as §1
[3] = test system: Escherichia coli; experiment: Antimicrobial activity against Escherichia coli DH5alpha by agar dilution method; how it was run: as §1
[4] = test system: Escherichia coli; experiment: Antimicrobial activity against Escherichia coli DH5-alpha with pGEM-T EASY expressing TEM1 gene by agar dilution method; settings: DH5alpha; how it was run: as §1
[5] = test system: Escherichia coli; experiment: Antimicrobial activity against Escherichia coli DH5-alpha with pYW2 expressing KPC2 and TEM1 gene by agar dilution method; settings: DH5alpha; how it was run: as §1

Compound	MIC [1]	MIC [2]	MIC [3]	MIC [4]	MIC [5]
POLYMYXIN B	2 µg/mL	1 µg/mL	1 µg/mL	1 µg/mL	1 µg/mL
CC(C)(O/N=C(\C(=O)N[C@@H]1C(=O)N2C(C(=O)[O-])=C(C[n+]3ccccc3)CS[C@H]12)c1csc(N)n1)C(=O)O [CEFTAZIDIME]	> 256 µg/mL	4 µg/mL (≈ 7.32 µM)	0.25 µg/mL (≈ 0.457 µM)	0.5 µg/mL (≈ 0.915 µM)	32 µg/mL (≈ 58.5 µM)
CO/N=C(\C(=O)N[C@@H]1C(=O)N2C(C(=O)O)=C(CSc3nc(=O)c(O)nn3C)CS[C@H]12)c1csc(N)n1 [CEFTRIAXONE]	> 256 µg/mL	8 µg/mL (≈ 14.4 µM)	0.094 µg/mL (≈ 0.169 µM)	0.094 µg/mL (≈ 0.169 µM)	64 µg/mL (≈ 115 µM)
COLISTIN	0.5 µg/mL	0.5 µg/mL	0.5 µg/mL	0.5 µg/mL	0.5 µg/mL
CO[C@H]1/C=C/O[C@@]2(C)Oc3c(C)c(O)c4c(O)c(c(/C=N/N5CCN(C)CC5)c(O)c4c3C2=O)NC(=O)/C(C)=C\C=C\[C@H](C)[C@H](O)[C@@H](C)[C@@H](O)[C@@H](C)[C@H](OC(C)=O)[C@@H]1C [RIFAMPIN]	16 µg/mL (≈ 19.4 µM)	16 µg/mL (≈ 19.4 µM)	16 µg/mL (≈ 19.4 µM)	16 µg/mL (≈ 19.4 µM)	16 µg/mL (≈ 19.4 µM)
NCC[C@H](O)C(=O)N[C@@H]1C[C@H](N)[C@@H](O[C@H]2O[C@H](CN)[C@@H](O)[C@H](O)[C@H]2O)[C@H](O)[C@H]1O[C@H]1O[C@H](CO)[C@@H](O)[C@H](N)[C@H]1O [AMIKACIN]	> 256 µg/mL	1 µg/mL (≈ 1.71 µM)	1 µg/mL (≈ 1.71 µM)	1 µg/mL (≈ 1.71 µM)	1 µg/mL (≈ 1.71 µM)
C[C@@H](O)[C@H]1C(=O)N2C(C(=O)O)=C(S[C@@H]3CN[C@H](C(=O)Nc4cccc(C(=O)O)c4)C3)[C@H](C)[C@H]12 [ERTAPENEM]	> 256 µg/mL	0.5 µg/mL (≈ 1.05 µM)	0.008 µg/mL (≈ 0.0168 µM)	0.012 µg/mL (≈ 0.0252 µM)	2 µg/mL (≈ 4.21 µM)
CO/N=C(\C(=O)N[C@@H]1C(=O)N2C(C(=O)O)=C(COC(C)=O)CS[C@H]12)c1csc(N)n1 [CEFOTAXIME]	> 256 µg/mL	4 µg/mL (≈ 8.78 µM)	0.094 µg/mL (≈ 0.206 µM)	0.094 µg/mL (≈ 0.206 µM)	32 µg/mL (≈ 70.3 µM)
CO/N=C(\C(=O)N[C@@H]1C(=O)N2C(C(=O)[O-])=C(C[N+]3(C)CCCC3)CS[C@H]12)c1csc(N)n1 [CEFEPIME]	> 256 µg/mL	2 µg/mL (≈ 4.16 µM)	0.032 µg/mL (≈ 0.0666 µM)	0.125 µg/mL (≈ 0.26 µM)	–
C[C@@H](O)[C@H]1C(=O)N2C(C(=O)O)=C(S[C@@H]3CN[C@H](C(=O)N(C)C)C3)[C@H](C)[C@H]12 [MEROPENEM]	> 32 µg/mL	4 µg/mL (≈ 10.4 µM)	0.06 µg/mL (≈ 0.156 µM)	0.06 µg/mL (≈ 0.156 µM)	4 µg/mL (≈ 10.4 µM)
O=C(O)c1cn(C2CC2)c2cc(N3CCNCC3)c(F)cc2c1=O [CIPROFLOXACIN]	> 32 µg/mL	–	–	–	–
C[C@@H](O)[C@H]1C(=O)N2C(C(=O)O)=C(SCCNC=N)C[C@H]12 [IMIPENEM ANHYDROUS]	> 32 µg/mL	4 µg/mL (≈ 13.4 µM)	–	–	8 µg/mL (≈ 26.7 µM)
C[C@H]1[C@H](NC(=O)/C(=N\OC(C)(C)C(=O)O)c2csc(N)n2)C(=O)N1S(=O)(=O)O [AZTREONAM]	> 256 µg/mL	32 µg/mL (≈ 73.5 µM)	–	–	64 µg/mL (≈ 147 µM)
